For orientation: pIC50 means the IC50 on a negative log10 scale, so that one unit is a factor of ten. Low readings indicate a large IC50, high ones a small IC50.

pIC50: −log10 of the molar value.

Series [1] is described as follows: Inhibition of HIV1 gp120 binding to CD4 by SPR competition binding assay. On the set-up: species or system Human immunodeficiency virus 1. (In general: SPR reads the build-up and loss of mass on a sensor chip optically.)
A short description of series [2]: Inhibition of HIV1 gp120 binding to 17b antibody by SPR competition binding assay. Set-up: species or system Human immunodeficiency virus 1.
Series [3] can be described thus: Stability assessed as trypsin (unknown origin)-mediated compound degradation incubated for 5 hrs at 37 degC by HPLC and ESI-MS method. The class given is ADME. The note with it: human. Summed up:
(§1)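 Each peptide was incubated on its own with a single protease (trypsin or chymotrypsin) at 37 °C. Digestion was tracked by HPLC and ESI-MS for remaining intact peptide. For chymotrypsin, samples were taken after 30 min, and the cyclic peptide was also checked after 20 h and 40 h.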

Series [4] in a line: Stability assessed as chymotrypsin (unknown origin)-mediated compound degradation incubated for 5 hrs at 37 degC by HPLC and ESI-MS method. The class given is ADME. To be noted: human. Summed up:
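Each peptide incubated on its own with chymotrypsin at 37 °C. Digestion followed over time by HPLC, with ESI-MS used to check the intact peptide and its fragments. Extended sampling at 20 h and 40 h was also done.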

Series [5] in a line: Stability assessed as chymotrypsin (unknown origin)-mediated compound degradation incubated for 30 mins at 37 degC by HPLC and ESI-MS method. To be noted: human, 0.5 h. The series is classed as ADME. Summed up:
as §1

The nature of series [6]: Stability assessed as chymotrypsin (unknown origin)-mediated compound degradation incubated for 20 hrs at 37 degC by HPLC and ESI-MS method. The series is classed as ADME. The note with it: human. Summed up: as §1
A short description of series [7]: Stability assessed as chymotrypsin (unknown origin)-mediated compound degradation incubated for 40 hrs at 37 degC by HPLC and ESI-MS method. The class given is ADME. To be noted: human. The method, boiled down: as §1

In the case of `CC[C@@H](C)[C@@H](N)C(=O)N[C@H]1CCC(=O)NCCCC[C@H](C(N)=O)NC(=O)[C@@H](Cc2c[nH]c3ccccc23)NC(=O)[C@H]2C[C@@H](n3cc(CCc4ccccc4)nn3)CN2C(=O)[C@@H]([C@H](C)CC)NC(=O)[C@@H](CC(N)=O)NC1=O`, the pIC50 in series [1] is 6.86; in series [2] it was 6.57.
Taken in the same sequence, the figures for `CC[C@@H](C)[C@H]1NC(=O)[C@@H](CC(N)=O)NC(=O)[C@@H](N)CCC(=O)NCCCC[C@H](C(N)=O)NC(=O)[C@@H](Cc2c[nH]c3ccccc23)NC(=O)[C@H]2C[C@@H](n3cc(CCc4ccccc4)nn3)CN2C1=O` were under 4.40 and under 4.40.
`CC[C@@H](C)[C@H]1NC(=O)[C@@H](CC(N)=O)NC(=O)[C@@H](N)CC(=O)NCCCC[C@H](C(N)=O)NC(=O)[C@@H](Cc2c[nH]c3ccccc23)NC(=O)[C@H]2C[C@@H](n3cc(CCc4ccccc4)nn3)CN2C1=O`: the pIC50 is 7.07 in series [1] and 7.02 in series [2]. The Stability entry in series [3] (5 h), in series [4], in series [5], in series [6] and in series [7] was “Stable” each time.
`CC[C@@H](C)[C@H]1NC(=O)[C@@H](CC(N)=O)NC(=O)[C@@H](N)CC(=O)NCCC[C@H](C(N)=O)NC(=O)[C@@H](Cc2c[nH]c3ccccc23)NC(=O)[C@H]2C[C@@H](n3cc(CCc4ccccc4)nn3)CN2C1=O`: the pIC50 in series [1] was 5.24; in series [2], 5.41.
The matching figures for `CC[C@@H](C)[C@H]1NC(=O)[C@@H](CC(N)=O)NC(=O)[C@@H](N)CCC(=O)NCC[C@H](C(N)=O)NC(=O)[C@@H](Cc2c[nH]c3ccccc23)NC(=O)[C@H]2C[C@@H](n3cc(CCc4ccccc4)nn3)CN2C1=O`: under 4.70 and under 4.70.
Taken in the same sequence, the figures for `CC[C@@H](C)[C@H]1NC(=O)[C@@H](CC(N)=O)NC(=O)[C@@H](N)CC(=O)NCC[C@H](C(N)=O)NC(=O)[C@@H](Cc2c[nH]c3ccccc23)NC(=O)[C@H]2C[C@@H](n3cc(CCc4ccccc4)nn3)CN2C1=O` were 6.30 and 6.40.
On to `CC[C@@H](C)[C@@H](NC(=O)[C@@H](CC(N)=O)NC(=O)[C@@H](N)CC(=O)O)C(=O)N1C[C@H](n2cc(CCc3ccccc3)nn2)C[C@@H]1C(=O)N[C@H](Cc1c[nH]c2ccccc12)C(=O)N[C@H](CCCCN)C(N)=O`, for which the metabolised at 5 h in series [3] (trypsin, read-out: Drug degradation) is 60%. Further, the Drug degradation is 60% in series [4] and 100% in series [5].

For the origin of these results see ChEMBL document CHEMBL3616414, “Macrocyclic Envelope Glycoprotein Antagonists that Irreversibly Inactivate HIV-1 before Host Cell Encounter” (J Med Chem, 2015).
